Measured values of several laboratories.
Each line is one published result; the experiments were not run side by side.
Target: Vasopressin V1a receptor (AVPR1A, Homo sapiens, UniProt P37288)

Compound	observed	technique	tested at	endpoint	value
COCc1c(-c2cc3cc(C)cc(OC)c3s2)c2c(N)ncnn2c1CN1CCNC(=O)C1	ligand displacement	radioligand	10 µM	inhibition	-11%
COc1ccc(S(=O)(=O)N2CCCCC2)cc1C	ligand displacement	radioligand	10 µM	inhibition	< 30%
c1ccc(C(NCCNC(c2ccccc2)c2ccccc2)c2ccccc2)cc1	cell-free assay	–	10 µM	inhibition	-1%
CCN(CC)CCCC[C@H](NC(=O)[C@H](CC(C)C)NC(=O)[C@H](C)NC(=O)[C@H](Cc1ccccc1)NC(=O)c1ccc(C(C)(C)C)cc1)C(=O)N[C@@H](CO)C(=O)OC	ligand displacement	radioligand	10 µM	remaining binding	14.6%
O=C(Nc1cccnn1)N1CCN([C@@H]2CCOc3cc(C(F)(F)F)ccc32)CC1	ligand displacement	–	20 µM	inhibition	5%
Clc1ccc2c(C3CCN(CCc4c[nH]c5ccccc45)CC3)c[nH]c2c1	ligand displacement	radioligand	10 µM	inhibition	2%
CN(CCN1CCC(OC(=O)Nc2ccccc2-c2ccccc2)CC1)C(=O)c1ccc(CN2CCC(C(N)=O)CC2)cc1	ligand displacement	radioligand	1 µM	inhibition	5%
C[C@H](C(=O)N[C@H]1COc2ccccc2[C@@H]1S(C)(=O)=O)c1ccc(F)cc1	cell-free assay	–	10 µM	inhibition	-23%
Nc1ncc(-c2nc(N3CCOCC3)nc(N3CCOCC3)n2)c(C(F)F)n1	cell-free assay	radioligand	10 µM	remaining signal	104%
